Source: PubChem (several laboratories)
An excerpt weighted towards active compounds, which were near 1.8% of everything screened.
Platelet DG rel: modulates dense granule release in human platelets; human platelet-rich plasma, SFLLRN dense granule ATP release, luminescence; inhibition, %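 (compounds screened at 7.5 µM in platelet-rich plasma)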; actives 0.22% (n = 300,000); AID 1663;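 active = mean replicate score, as percent of positive control, at or above 50; inconclusive = mean below 50 but at least one replicate at or above 50; inactive = mean and every replicate below 50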
Rce1 inh: yeast Ras-converting enzyme inhibition. Q03530. yeast membranes, quenched prenylated peptide cleavage fluorescence. calls only. actives 0.27% (n = 290,000). AID 2563;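 active = fall in fluorescence gain of 50% or more versus controls, with final raw signal at or below 3038400; inconclusive = same 50% fall but final raw signal above 3038400; inactive = fall in fluorescence gain under 50%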;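 note: plate controls were neutral control wells for no effect and wells lacking membranes for full effect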
RanGTP-Impb inh: disruptors of Ran-importin-beta complex formation – biochemical, FRET, CFP-Ran, YFP-importin-beta, homogeneous, primary screen. cell-free CFP-Ran/YFP-importin-beta FRET ratio. inhibition, % (concentration not given with the values). actives 1.1% (n = 300,000);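 active = more than half of the replicate wells show a fall in the fluorescence ratio signal beyond about 16%, limit read from the data, passing the limit was not always enough; inconclusive = exactly half of the replicate wells pass the set limit; inactive = fewer than half of replicates pass the limit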;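 note: 0% = DMSO wells and 100% = Ran loaded with GDP instead of GTP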
Runt-SMMHC FRET: Runt domain-CBFb-SMMHC interaction inhibition | Cerulean-Runt/Venus-CBFb-SMMHC FRET ratio 530/480, 1 h | AID 1434 | inhibition, % at 20 µM | actives 0.74% (n = 220,000) | Q01196+Q13951;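 active = mean inhibition across duplicate retests at 20 µM reaching about 50%, limit read from the data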;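 note: 0% = DMSO wells and 100% = wells with excess untagged CBFb-SMMHC; inhibitors lower the FRET ratio by blocking Runt binding to CBFb-SMMHC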
Target sequence (Q01196 whole entry, looked up, the tested form may be a part): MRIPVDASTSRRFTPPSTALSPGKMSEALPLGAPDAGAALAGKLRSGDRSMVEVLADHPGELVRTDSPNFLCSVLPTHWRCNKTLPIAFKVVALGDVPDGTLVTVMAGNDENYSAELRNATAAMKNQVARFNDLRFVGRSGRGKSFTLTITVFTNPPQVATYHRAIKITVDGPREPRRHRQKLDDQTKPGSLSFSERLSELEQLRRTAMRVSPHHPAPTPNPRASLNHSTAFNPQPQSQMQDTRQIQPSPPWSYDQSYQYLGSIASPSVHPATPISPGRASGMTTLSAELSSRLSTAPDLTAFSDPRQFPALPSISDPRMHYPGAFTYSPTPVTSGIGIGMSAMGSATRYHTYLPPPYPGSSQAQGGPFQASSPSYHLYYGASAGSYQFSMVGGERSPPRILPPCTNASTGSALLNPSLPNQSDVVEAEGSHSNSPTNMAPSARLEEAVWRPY
Target sequence (Q13951 whole entry, looked up, the tested form may be a part): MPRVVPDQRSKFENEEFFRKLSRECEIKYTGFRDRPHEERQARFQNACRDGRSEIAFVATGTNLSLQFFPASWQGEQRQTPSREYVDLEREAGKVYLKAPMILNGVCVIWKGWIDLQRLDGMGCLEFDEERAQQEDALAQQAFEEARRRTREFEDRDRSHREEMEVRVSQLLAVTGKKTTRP
Runt-CBFb FRET: Runt domain-CBFb interaction inhibition | AID 1496 | actives 0.46% (n = 220,000) | Cerulean-Runt/Venus-CBFb FRET ratio 530/480, 1 h | inhibition, % at 20 µM | Q01196+Q13951;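 active = inhibition over about 50% at 20 µM in the single-dose screen, limit read from the data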;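 note: 0% = DMSO wells and 100% = excess unlabeled CBFb competitor control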
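Measured by: fluorescence energy transfer, 422 nm excitation, 530/480 nm emission; test system: Cerulean-tagged RUNX1 Runt domain (FRET donor) fusion protein; buffer or medium: Tris pH 7.5 buffer with BSA; compound: one dose, 20 µM compound, 1% DMSO; times: two 1 h room-temperature incubations shielded from light; benchmarks: unlabeled CBFb 5 µM, positive control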
Numbers without * were called inactive; i = inactive; ? = inconclusive; / = not tested or not shown; + = active, no number.

SMILES | Platelet DG rel | Rce1 inh | RanGTP-Impb inh | Runt-SMMHC FRET | Runt-CBFb FRET
COc1ccc(-n2c(SCc3ccc([N+](=O)[O-])cc3)nnc2-c2ccc(C)cc2)cc1 | 4 | + | -1 | 3 | 13
COc1cccc(NC(=O)CSCc2cc(=O)n3nc(C4CC4)sc3n2)c1 | 10 | i | -1 | / | /
COCCCNC(=O)c1c(N)n(-c2cccc(S(N)(=O)=O)c2)c2nc3ccccc3nc12 | 1 | i | 104* | 62* | 92*
CCc1ccccc1NC(=O)/C(C#N)=C/c1ccc(Sc2ccccc2)o1 | 1 | i | 14 | -44 | -21
COc1cc2c(cc1C1NC(=S)NC(C)=C1C(=O)N(C)C)CCCC2 (stereo not given) | 18 | i | -1 | 1 | 0
Cc1ccc(S(=O)(=O)NNc2ccccc2)cc1 | -5 | i | -3 | 68* | 40
CCN(CC)S(=O)(=O)c1ccc(/C=C/C(=O)Nc2ccc(Br)cc2F)cc1 | -7 | i | 2 | 1 | 1
COc1ccc(NC(=S)N2CCCCC2c2cccnc2)cc1 (stereo not given) | -9 | i | 5 | 0 | -2
Cc1nnc(SCC(=O)N(C)c2c(N)n(Cc3ccccc3)c(=O)[nH]c2=O)n1Cc1ccccc1 | 4 | i | -2 | 0 | 1
CCN1C(=O)c2ccccc2Sc2ccc(C(=O)NC(C)C)cc21 | 0 | i | 2 | / | /
O=C(NC1CC1)c1ccc2c(c1)N(Cc1ccccc1)CCS2 | 6 | + | 0 | / | /
CCCCCCc1cc2cc(C(=O)OCC)c(=O)oc2cc1O | -1 | i | 190* | 84* | 10
COc1ccc(CCNC(=O)c2cc3c(=O)n4cccc(C)c4nc3n(Cc3ccncc3)c2=N)cc1 | / | / | / | 132* | 105*
CCOc1cc(/C=N/Nc2cccc(C(=O)O)c2)ccc1OCC(=O)N1CCCCC1 | / | / | / | 2 | 0
Cn1c(-c2ccc3c(c2)OCO3)cc(=O)c2ccccc21 | -3 | i | 3 | -1 | 1
O=C(C1CCCCCC1)N1CC[C@@H](N2CCC(O)CC2)[C@H](O)C1 | 9 | i | 27* | / | /
COc1cc(SC)ccc1C(=O)Nc1nc2ccccc2[nH]1 | 96* | i | 1 | / | /
COc1ccc(-c2cc(C(=O)NCCCN3CCCC3=O)c3ccccc3n2)cc1 | -1 | + | -10 | / | /
COc1ccc2c3c([nH]c2c1)C1CC2C(CC(O)C(OC)C2C(=O)O)CN1CC3 (stereo not given) | 1 | i | 28* | -8 | -1
CC(NC(=O)Cc1ccsc1)c1ccc(F)cc1 (stereo not given) | 2 | / | 4 | / | /
COc1ccc(CN2CCN(S(=O)(=O)c3ccc(NC(C)=O)cc3)CC2)cc1 | 2 | i | 4 | 0 | 5
O=C(Cc1cn2ccsc2n1)Nc1nc2c(s1)CN(Cc1ccccc1)CC2 | 1 | i | 11 | 77* | 47
COc1cc(-c2cc(-c3ccc(O)cc3)nc(N)c2C#N)ccc1O | 3 | + | -3 | / | /
CC1Oc2ccccc2C=C1/C=N/NC(=O)[C@@H](C)NC(=O)OC(C)(C)C (stereo not given in full) | / | + | 2 | -1 | -1
Cc1occc1C(=O)NNC(=O)CN1C(=O)NC(C)(c2ccccc2)C1=O (stereo not given) | -22 | i | 9 | / | /
SMILES | Platelet DG rel | Rce1 inh | RanGTP-Impb inh | Runt-SMMHC FRET | Runt-CBFb FRET
Cc1nn(CCO)c2ncc(C(=O)c3cc(Cl)ccc3O)cc12 | -9 | / | 6 | / | /
CN1Cc2sc(N)c(C#N)c2CC1(C)C | -6 | i | 117* | 82* | 89*
CCOC(=O)c1cc(-c2ccccc2)sc1NC(=O)C(C)Sc1nnnn1C (stereo not given) | 3 | + | -23 | 95 | -6
O=C(CC1(O)C(=O)N(CCc2ccccc2)c2ccccc21)c1ccccn1 (stereo not given) | 2 | i | -3 | 0 | -1
COc1ccc(NC2=C(C(C)=O)C(c3ccc(OC)c(OC)c3)C(C(C)=O)C(C)(O)C2)cc1 (stereo not given) | 2 | i | 164* | -3 | -1
COc1ccc(C2=CC(=O)OC(C)(c3ccccc3)O2)cc1 (stereo not given) | 7 | i | -2 | 4 | -1
Cc1ccc(S(=O)(=O)Nc2ccc(Nc3ccccc3)cc2)cc1 | -10 | i | -4 | / | /
Cc1ccc(S(=O)(=O)c2cc3c(=O)n4ccccc4nc3n(Cc3ccco3)c2=N)cc1 | 0 | i | 104* | / | 19
Cc1ccc(-n2c(N)c(-c3nc4ccccc4n3C)sc2=S)cc1 | 14 | i | 28* | 0 | 40
CCOC(=O)c1ccccc1NC(=O)COc1ccccc1 | 6 | i | -1 | 1 | -3
CC(=O)c1c(N2CCN(c3ccccc3)CC2)nc(=S)n(-c2ccccc2)c1C | -10 | i | 2 | -38 | -1
CCOC(=O)Cc1csc(NC(=O)CN2CCN(c3ccccc3)CC2)n1 | 5 | i | -10 | / | /
COCc1ccc(C(=O)NC2CC(C)(C)Cc3c2cnn3-c2ccc(OC)cc2)o1 (stereo not given) | -1 | i | 2 | / | /
CCOC(=O)c1cc(-c2ccccc2)nc2nc(N(CC)CC)sc12 | -3 | i | 45* | / | /
Cc1ccccc1C(=O)Nc1cccc(C(=O)N/N=C/c2ccccn2)c1 | 4 | i | 6 | / | /
CCN1C(=O)c2cccc3c(S(=O)(=O)NCc4cccnc4)ccc1c23 | -2 | i | 23* | 57* | -23
CC(=Nc1cccc(O)c1)c1sc2ccccc2c1O | 2 | i | 29* | 15 | 8
N#C/C(=C\c1ccc(Cl)cc1)c1nc2ncccc2[nH]1 | -43 | i | 36* | 34 | 17
Cn1cccc1/C=C1\Cc2ccccc2C1=O | 36 | i | 75* | 33 | 19
CC(=O)Nc1c(NCC(C)C)c2ccccc2oc1=O | -3 | i | 10 | 4 | 1
O=C(NCCCO)Nc1ccc2nc(-c3ccco3)c(-c3ccco3)nc2c1 | / | / | / | -321 | -250
CCCCn1c2c(c(=N)c3ccccc31)CCC2 | 123* | i | 6 | 5 | -15
CCCCCn1c2c(c(=N)c3ccccc31)CCC2 | 70* | i | -2 | 4 | -12
CCc1c(C)c(C#N)c2nc3ccccc3n2c1NCCN(C)C | 13 | i | ? | 26 | 16
CC(=O)C(/C=N/c1ncc(C(F)(F)F)cc1Cl)=C(\C)O | -1 | i | 22* | -1 | -1
SMILES | Platelet DG rel | Rce1 inh | RanGTP-Impb inh | Runt-SMMHC FRET | Runt-CBFb FRET
COc1cc(/C=N/OCC(=O)Nc2cc(C)cc(C)c2)ccc1OCc1ccc(Cl)cc1 | 20 | i | 26* | 18 | 4
CSc1ncccc1C(=O)NC1CCCCCCC1 | 6 | i | 0 | / | /
O=C(CN1CCc2ccccc2C1)c1cccs1 | 0 | i | 25* | 0 | 1
CCCOc1ccc(-c2c(C(=O)N/N=C/C3CCCCC3)nnn2-c2nonc2N)cc1 | 10 | i | ? | / | /
Cc1ccc(-c2nc(C=Nc3ccc(O)cc3)c(O)o2)cc1 | 1 | / | 22* | -20 | -6
N#Cc1c(-c2cccc(Br)c2)cc(-c2ccco2)[nH]c1=O | -2 | i | 72* | 90* | 40
